Bioassay records deposited in PubChem by several laboratories.
Sampled rows, rich in hits. Any-hit rate of the full collection: about 2.4%.
Jurkat NFkB inh – lowers PMA/ionomycin-induced NF-kB signal in Jurkat cells. AID 435003. 330,000 compounds, 0.53% hits. PMA/ionomycin-induced NF-kB luciferase reporter, luminescence. inhibition, % at 4 µM; in the data active = inhibition above about 50%
MPTP inh – blocks calcium-induced mitochondrial swelling; isolated mouse mitochondria, Ca2+ swelling absorbance, 30 min; 360,000 compounds, 1.4% hits; inhibition, % at 10 µM; AID 602449;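 active = inhibition of 50% or more, scaled per plate between neutral and stimulator controls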;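 also: 0% = DMSO wells given calcium and 100% = 1 mM EGTA wells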
NR2E3 ag-1 – activates human NR2E3 receptor; Q9Y5X4; CHO-S Gal4-NCOR/VP16-NR2E3 two-hybrid, luciferase; inhibition of corepressor binding, % at 3.98 µM; 360,000 compounds, 0.35% hits; AID 602229;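 active = inhibition above the mean of all tested compounds plus 3 SD, cut at about 70% in these data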;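 also: 0% = DMSO with NR2E3 transfected cells and 100% = cells lacking NR2E3 construct; higher means lower luciferase signal from less NR2E3 corepressor binding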
Target sequence (Q9Y5X4 whole entry, looked up, the tested form may be a part): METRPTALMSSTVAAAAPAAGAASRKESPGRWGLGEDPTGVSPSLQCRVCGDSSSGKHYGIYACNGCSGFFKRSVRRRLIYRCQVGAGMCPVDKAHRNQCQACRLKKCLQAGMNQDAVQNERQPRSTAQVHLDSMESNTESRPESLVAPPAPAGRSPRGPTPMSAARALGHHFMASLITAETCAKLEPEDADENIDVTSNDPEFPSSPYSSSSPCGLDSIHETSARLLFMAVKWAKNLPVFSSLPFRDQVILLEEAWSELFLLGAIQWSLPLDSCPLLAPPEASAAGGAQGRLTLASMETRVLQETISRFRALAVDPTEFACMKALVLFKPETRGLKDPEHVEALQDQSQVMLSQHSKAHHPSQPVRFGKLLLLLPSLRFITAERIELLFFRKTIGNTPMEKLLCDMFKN
697 NFkB inh – inhibitors of the PMA/ionomycin-induced NF-kB reporter in 697 B cells | 697 B-cell NF-kB luciferase reporter, 16 h | inhibition, % at 4 µM | AID 435022 | 330,000 compounds, 0.33% hits; in the data active = inhibition above about 35%
NR2E3 ag-2 – NR2E3 (human) agonism. Q9Y5X4. GST-NR2E3/biotin-RetCOR TR-FRET, 1536-well. inhibition of corepressor binding, % at 4.78 µM. 320,000 compounds, 0.12% hits. AID 2300;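 active = percent inhibition above the cutoff of mean plus 3 SD of all tested compounds, set per screening campaign, cut at about 20% in these data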;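 also: 0% = DMSO wells and 100% = biotin wells as full block of FRET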
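Format: 1536-well format; test system: GST-NR2E3 and biotin-RetCOR proteins; read-out basis: percent inhibition of TR-FRET ratio; timing: 5 h incubation at 4 °C; detection: time-resolved FRET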
aDG glyco act – alpha-DG glycosylation activation; Pro5-aDG cells, alpha-DG glycosylation AlphaScreen (IIH6); 0% Pro5, 100% B10-LARGE cell signal; activation, % at 10 µM; 360,000 compounds, 0.22% hits; AID 624168;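 active = activation of at least 8% versus controls, or a plate z-score of at least 8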;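 also: Pro5 are CHO cells carrying HIG-tagged alpha-DG that lacks glycosylation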
Jurkat NFkB conf – lowers PMA/ionomycin-induced NF-kB signal in Jurkat cells; 2,700 compounds, 27% hits; shares compounds with Jurkat NFkB inh; inhibition, % at 4 µM; Jurkat NF-kB luciferase, 16 h;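 active = inhibition reaching about 45% at 4 µM in either replicate, limit read from the data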;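 also: plate controls were PMA/ionomycin stimulated DMSO wells for no effect and unstimulated DMSO wells for full effect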
The depositor's hits bear a star; · = not tested or not shown.

SMILES	Jurkat NFkB inh	MPTP inh	NR2E3 ag-1	697 NFkB inh	NR2E3 ag-2	aDG glyco act	Jurkat NFkB conf
Cc1cccc(OCCCCCNCCO)c1	-14	1	3	2	4	0	·
COc1ccc(CCC(=O)Nc2ccc(C)c(S(=O)(=O)N(C)C)c2)cc1OC	20	23	-4	-35	-1	1	·
Cc1ccc(C(=O)NC2c3ccccc3-c3ccccc32)cc1	60*	1	-5	-24	-1	0	2
COc1ccc2nc(Nc3ccccc3)sc2c1	-186	0	-154	-132	0	0	-117
COc1ccc(-c2cc(-c3ccccc3O)[nH]n2)cc1OC	-156	4	-124	-147	1	0	-86
Cc1cc(OCC(=O)NC2CC2)c2c(C)cc(=O)oc2c1	4	0	6	18	-5	0	·
COc1ccc(C2N(S(=O)(=O)c3ccc(C)cc3)CCN2S(=O)(=O)c2ccc(C)cc2)cc1	7	3	1	3	-4	0	·
Cc1ccc(C2=NNC(c3cccc(F)c3)S2)cc1 (stereo not given)	-167	0	-170	-233	-1	0	-76
CCc1ccc(S(=O)(=O)/N=C2\C=C(Nc3cccc(C(=O)O)c3)C(=O)c3ccccc32)cc1	3	9	32	-35	4	0	·
COc1ccc(C(=O)NCCS(=O)(=O)NC(C)c2ccccc2)cc1 (stereo not given)	13	0	-22	1	1	0	·
COc1ccccc1C(=O)Nc1ccc2c(c1)nc(CCNC(=O)c1ccccc1)n2C	54*	2	-80	-28	0	0	29
Cc1ccc(NC(=O)Cn2cc([N+](=O)[O-])nc2C)cc1C	-6	-1	5	-4	0	0	·
O=C(COC(=O)C1CCN(S(=O)(=O)c2ccc3c(c2)OCCO3)CC1)NC1CCS(=O)(=O)C1 (stereo not given)	-2	-1	-3	6	2	0	·
COc1ccc(Cc2c(-c3ccc(OC)c(OC)c3)nc3ccc(C)cn23)c(C)c1	·	-4	-10	·	·	0	·
CC(C)(C)c1ccc(C(=O)c2c[nH]c(C(=O)O)c2)cc1	4	1	-127	-79	-1	0	·
COc1cccc(O)c1CN1CCC(Oc2ccc(C(=O)NCc3ccccn3)cc2)CC1	3	2	-3	-7	0	1	·
COc1ccc2oc(C(=O)N3CCN(S(=O)(=O)c4cccc([N+](=O)[O-])c4)CC3)c(C)c2c1	17	-1	-20	17	0	0	·
Cc1ccc(C)c2[nH]c(=O)c(CCNC(=O)c3ccco3)cc12	-10	1	-9	2	4	0	·
COc1ccccc1N(CC(=O)NC1CCCCC1)C(=O)CNC(=O)c1cccs1	-6	-1	-24	-12	2	0	·
O=C(/C=C/c1cccs1)N1CCc2ccccc21	-161	-1	-180	-194	1	0	-102
O=c1c2sc(-c3ccccc3)cc2nc2n1CCCCC2	-166	4	-139	-209	1	0	-123
CC(C)Oc1ccc(C2CC(=O)N(c3cccc(Br)c3)C2=O)cc1 (stereo not given)	1	2	4	7	4	0	·
O=C(Nc1ccc(Oc2ccccc2)nc1)C1CCCCN1Cc1ccco1 (stereo not given)	53*	1	-60	-65	2	1	5
Cc1ccc(CNC(=O)Cc2ccc(-c3ccccc3)cc2)cc1	63*	0	-7	21	-2	0	17
COC(=O)COc1ccc(C(=O)Cn2c(NCCCO)nc3ccccc32)cc1	-11	-2	-15	-25	0	0	·
SMILES	Jurkat NFkB inh	MPTP inh	NR2E3 ag-1	697 NFkB inh	NR2E3 ag-2	aDG glyco act	Jurkat NFkB conf
O=C(/C=C\Nc1cccc(F)c1)c1cccs1	-174	6	-140	-177	-2	0	-54
CCOC(=O)c1oc2ccc(S(=O)(=O)n3nc(-c4ccc(OC)cc4)cc3N)cc2c1C	58*	5	-16	-50	6	0	28
Cc1ccc(CNC(=O)COC(=O)Cc2ccc(-c3ccccc3)cc2)cc1	1	1	-14	-12	-3	0	·
COC(=O)c1[nH]c2c(c1C)C(=O)CC(c1cccs1)C2 (stereo not given)	56*	2	16	0	0	0	54*
O=C(NC(=S)Nc1cc(S(=O)(=O)N2CCOCC2)ccc1N1CCOCC1)C1CCCC1	2	·	·	8	0	·	·
COc1ccc(-c2nc3ccccc3s2)cc1NC(C)=O	-183	0	-152	-117	0	0	-73
Cc1ccc(N(C)C(=O)n2cnc3ccccc32)cc1	-17	1	1	-5	-2	0	·
O=C(N[C@@H](Cc1ccccc1)C(=O)CCl)OCc1ccccc1	83*	-4	0	-37	1	0	48*
Cc1ccccc1-c1nnc(-c2ccccc2)o1	-77	1	-112	-114	-1	0	·
CCn1nc(C)cc1C(=O)NC1CC(C)(C)Cc2c1cnn2-c1cccc(F)c1 (stereo not given)	-9	0	-30	4	-3	0	·
CCOC(=O)C1=CCN(S(=O)(=O)c2ccc(F)cc2)C1c1cccc(F)c1 (stereo not given)	·	0	10	·	·	0	·
N#CCCN1CCCc2cc(N=Nc3ccc(C(F)(F)F)cc3)ccc21	-47	0	-34	-15	-1	0	·
Cc1ccc(NC(=O)c2cc3ccccc3oc2=O)cc1S(=O)(=O)N(C)C	56*	2	52	-48	3	0	91*
CCCCCCCCn1c2c(c(=N)c3ccccc31)CCC2	99*	33	28	26	·	4	69*
CCC/C(O)=C1\C(=O)CC(C)(C)CC1=Nc1ccc(OC)cc1OC	62*	8	-92	-40	4	0	39
CCCC/C(O)=C1\C(=O)CC(C)(C)CC1=Nc1ccccc1OC	13	2	-45	8	2	0	·
CCS(=O)(=O)N1CCC(C(=O)NCCCN2CCC(Cc3ccccc3)CC2)CC1	-6	1	6	-16	5	0	·
CC(C)c1ccc(/C=N/n2cnnc2)cc1	-15	1	-32	-26	-1	0	·
CCCC1=C(C(=O)OCC)C(/C=C/c2ccccc2)n2ncnc2N1 (stereo not given)	53*	0	-54	-62	1	0	1
CN(Cc1ccccc1)C(=O)COC(=O)c1ccc(Cl)cc1N	-5	-3	-62	-9	-3	0	·
